ABCB6 inh MLPCN – human ABCB6 transporter inhibition | AID 602162 | K562-ABCB6 porphyrin accumulation, flow cytometry, 1 h; hits give low values | actives 0.19% (n = 360,000) | fluorescence ratio to DMSO, % at 10 µM;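 active means fluorescence ratio to DMSO below 75%, the collection mean minus 3 SD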;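 further: signal is porphyrin accumulated inside mitochondria; 100% equals median channel fluorescence of DMSO control wells; lower ratio means ABCB6 inhibition with less porphyrin fluorescence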
ABCB1 inh – blocks JC-1 efflux by human ABCB1 transporter | P08183 | CCRF-Adr cells, flow cytometry | inhibition, % at 6.6 µM | actives 0.067% (n = 190,000) | AID 1326; in the data active means inhibition above about 40%;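 further: 0% = vehicle and 100% = reference inhibitor; higher value means more JC-1 retained so stronger ABCB1 efflux block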
ABCG2 block – blocks JC-1 efflux by human ABCG2 transporter; Q9UNQ0; IgMXP3 cells, flow cytometry; inhibition, % at 6.6 µM; actives 0.1% (n = 190,000);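 active means inhibition above 80%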;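 further: 0% = DMSO and 100% = nicardipine control wells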
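System: two drug-resistant human cell lines, ABCG2 and ABCB1; controls: nicardipine high and DMSO low controls; times: 10 min exposure at 25 °C with rotation, no wash; detection: flow cytometry of retained JC-1 fluorescence; read-out basis: percent efflux inhibition, scaled nicardipine 100% to DMSO 0%; doses: one concentration, 6.6 µM final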
p97 inhibitor – inhibitors of human p97 ATPase; actives 0.42% (n = 220,000); AID 1481; recombinant p97 ATPase, Kinase-Glo ATP luminescence, 3 h; inhibition, % at 8 µM; in the data active means inhibition above about 15%;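 further: 0% = DMSO vehicle and 100% = wells lacking enzyme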
Rad51 HR inh – Rad51 (human) homologous recombination inhibition. AID 1385. actives 0.085% (n = 200,000). inhibition, % at 10 µM. Q06609. hRad51 DNA strand exchange, fluorescence dequenching;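 active means inhibition above 40% at the single screening dose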;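 further: 0% = DMSO control wells and 100% = blanks with heterologous ssDNA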
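material = hRad51 filaments on single-stranded DNA | timing = filaments 15 min 37 °C, then compound 30 min | signal = FRET fluorescence dequenching, excitation 485 nm, emission 520 nm | benchmarks = control wells and blank wells on each plate | evaluation = percent inhibition relative to plate controls and blanks | compound = 10 µM final, single point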
HSV replic up – increases HSV replication in cells; maximum fold increase; actives 0.005% (n = 220,000); HSV replication augmentation in cells, fold increase; in the data active means maximum fold increase above about 1.5; tested in PC3 cells
ABCB6 inh CP1 – blocks the human ABCB6 transporter | shares compounds with ABCB6 inh MLPCN | K562-ABCB6 porphyrin accumulation, flow cytometry, 1 h; hits give low values | ratio response (% of DMSO), % at 10 µM | 700 tested, under 10 active | AID 602430;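 active means repeat-averaged ratio response below 75% of DMSO, the collection mean minus 3 SD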;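 further: median porphyrin fluorescence at 575 nm with 488 nm excitation from mitochondria; lower ratio means less porphyrin signal so ABCB6 inhibition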
* marks the source's active call; other numbers are inactive results. Shown are actives, neighbours in structure and some others; about 0.55% of the full set was active somewhere.

COC(=O)COc1ccc(S(=O)(=O)NCCC2=CCCCC2)cc1 was read as ABCB6 inh MLPCN 94.0, ABCB1 inh 1.2, ABCG2 block 6.8, p97 inhibitor -2.6, Rad51 HR inh 7.9 and HSV replic up inactive.
Cn1c(CSc2ccccc2)c(C#N)c2ccccc21 was read as ABCB6 inh MLPCN 67.0*, ABCB1 inh 0.1, ABCG2 block 1.1, p97 inhibitor 1.1, Rad51 HR inh -5.0, HSV replic up inactive and ABCB6 inh CP1 99.0.
Screening CCOC(=O)c1ccc(NC(=O)CSc2nnc(CNC(=O)c3ccco3)o2)cc1 returned ABCB6 inh MLPCN 14.0* and ABCB6 inh CP1 98.0.
COc1ccc(NC(=O)COC(=O)CCCC2=NS(=O)(=O)c3ccccc3N2)cc1 was read as ABCB6 inh MLPCN 102.0 and ABCB6 inh CP1 100.0.
For COc1cccc(NC(=O)COC(=O)CCCC2=NS(=O)(=O)c3ccccc3N2)c1 the results were ABCB6 inh MLPCN 14.0* and ABCB6 inh CP1 102.0.
Fc1cccc(F)c1/C=N/NC(=S)Nc1cccnc1 was read as ABCB6 inh MLPCN 97.0, ABCB1 inh 0.2, ABCG2 block 9.6, p97 inhibitor -1.0, Rad51 HR inh 0.2 and HSV replic up inactive.
Screening C=CCc1cccc2cc(C(=O)O)c(=O)oc12 returned ABCB6 inh MLPCN 95.0, ABCB1 inh -0.1, ABCG2 block -0.4, p97 inhibitor 4.2, Rad51 HR inh 4.8 and HSV replic up inactive.
`COC(=O)NNC(=O)/C=C/c1ccccc1` gave ABCB6 inh MLPCN 101.0, ABCB1 inh 0.2, ABCG2 block 4.1, p97 inhibitor 6.4 and HSV replic up inactive.
CC(C)(C)c1ccc(S(=O)(=O)NC(=O)C2(C)CCN2C(=O)Cc2ccc(-c3ccccc3)cc2)cc1 (centres undefined) was read as ABCB6 inh MLPCN 90.0 and ABCB6 inh CP1 98.0.
`Cc1nc(N2CCN(Cc3ccc4c(c3)OCO4)CC2)nc2c1C(=O)CC(c1ccco1)C2` (centres undefined) gave ABCB6 inh MLPCN 73.0*, ABCB1 inh -3.0, ABCG2 block -0.1, p97 inhibitor -3.5, Rad51 HR inh 0.3, HSV replic up inactive and ABCB6 inh CP1 198.0.
For Cc1cccc(N2CCN(C(=O)CCN3C(=O)C4C5C=CC(C5)C4C3=O)CC2C)c1 (centres undefined) the results were ABCB6 inh MLPCN 67.0*, ABCB1 inh 0.0, ABCG2 block 2.9, p97 inhibitor -2.4, HSV replic up inactive and ABCB6 inh CP1 96.0.
For O=C(NCc1ccc2c(c1)OCO2)Nc1cccc(Cl)c1 the results were ABCB6 inh MLPCN 100.0.
COc1ccccc1-c1csc(C(O)c2ccc(F)c(F)c2)n1 (centres undefined) was read as ABCB6 inh MLPCN 97.0.
Screening COC(=O)c1ccccc1NC(=O)NCC1CCCO1 (centres undefined) returned ABCB6 inh MLPCN 91.0, ABCB1 inh 0.2, ABCG2 block 4.6, p97 inhibitor 3.0, Rad51 HR inh 1.7 and HSV replic up inactive.
For COc1ccc(NC(=O)C2(C)Cc3c(-c4ccc(C(N)=O)cc4)ccnc3O2)cn1 (centres undefined) the results were ABCB6 inh MLPCN 97.0 and ABCB6 inh CP1 99.0.
Screening CCNc1nc(CC)nc2c1oc1ccccc12 returned ABCB6 inh MLPCN 112.0, ABCB1 inh 0.1, ABCG2 block 0.8, p97 inhibitor 5.0, Rad51 HR inh 0.7 and HSV replic up inactive.
Screening Cc1cc(NC(=O)c2cc(C)on2)n(-c2ccccc2)n1 returned ABCB6 inh MLPCN 72.0*, ABCB1 inh 2.0, ABCG2 block 6.4, p97 inhibitor -3.8, HSV replic up inactive and ABCB6 inh CP1 103.0.
Cc1nc2c(C(=O)NCc3ccco3)cnn2c(C)c1Cc1ccc(F)cc1Cl was read as ABCB6 inh MLPCN 72.0*, ABCB1 inh 1.5, ABCG2 block 4.0, p97 inhibitor 6.4, Rad51 HR inh 1.2, HSV replic up inactive and ABCB6 inh CP1 100.0.
`C=CCn1c(COc2ccc(F)cc2)nnc1SCC(=O)NC1CCCC1` gave ABCB6 inh MLPCN 98.0.
Screening CCOC(=O)c1cccc(NC(=O)COc2ccc([N+](=O)[O-])cc2)c1 returned ABCB6 inh MLPCN 89.0, ABCB1 inh 0.7, ABCG2 block 4.3, p97 inhibitor 3.0, Rad51 HR inh -3.7 and HSV replic up inactive.
CSc1ncccc1C(=O)Nc1cccc(S(=O)(=O)N2CCCCCC2)c1 was read as ABCB6 inh MLPCN 98.0.
For c1ccc(Cn2ncc3c(N4CCN(c5ccccc5)CC4)ncnc32)cc1 the results were ABCB6 inh MLPCN 96.0.
`O=C(NC1CCCC1)c1ccc(COCC(F)(F)C(F)F)o1` gave ABCB6 inh MLPCN 73.0*, ABCB1 inh 0.6, ABCG2 block 5.8, p97 inhibitor -1.2, Rad51 HR inh -8.5, HSV replic up inactive and ABCB6 inh CP1 99.0.
`CCN(c1ccccc1)S(=O)(=O)c1cc(C(=O)NCC(c2ccc(OC)cc2)N(C)C)ccc1C` (centres undefined) gave ABCB6 inh MLPCN 97.0.
COc1ccc(C(=O)OCC(=O)Nc2cc(C)c(C)cc2[N+](=O)[O-])cc1 was read as ABCB6 inh MLPCN 57.0*, ABCB1 inh -8.4, ABCG2 block -0.3, p97 inhibitor 2.8, Rad51 HR inh 6.2, HSV replic up inactive and ABCB6 inh CP1 102.0.
Screening O=C(NC1CCCCC1)N1CCC(c2nc(-c3ccc(S(=O)(=O)N4CCCC4)cc3)no2)CC1 returned ABCB6 inh MLPCN 70.0*, ABCB1 inh 0.7, ABCG2 block 22.9, p97 inhibitor 3.7, Rad51 HR inh -0.2, HSV replic up inactive and ABCB6 inh CP1 103.0.
For C[C@H]1CN([C@@H](C)CO)C(=O)CCCn2nncc2CO[C@H]1CN(C)S(=O)(=O)c1ccc2ccccc2c1 the results were ABCB6 inh MLPCN 95.0.
For Cc1nc2c(C(=O)NCc3cccs3)cnn2c(C)c1Cc1ccccc1 the results were ABCG2 block 13.5, p97 inhibitor 2.6, Rad51 HR inh -1.7 and HSV replic up inactive.
For C[C@H]1CN([C@@H](C)CO)C(=O)c2cc(Br)cnc2O[C@H]1CN(C)C(=O)Cc1ccccn1 the results were ABCB6 inh MLPCN 98.0.
`CCN(CC)C1=CC(=[N+]2CCCC2)CC(C)(C)C1` gave ABCB6 inh MLPCN 67.0*, ABCB1 inh 0.4, ABCG2 block 7.1, p97 inhibitor 5.0, HSV replic up inactive and ABCB6 inh CP1 103.0.
Screening CCC(=O)Nc1ccc2c(c1)nc1n2CCSC1 returned ABCB6 inh MLPCN 70.0*, ABCB1 inh 0.9, ABCG2 block 4.8, p97 inhibitor 2.2, Rad51 HR inh -1.5, HSV replic up inactive and ABCB6 inh CP1 99.0.
For COc1ccc(NC(=O)COC(=O)CCCC2=NS(=O)(=O)c3ccccc3N2)cc1Cl the results were ABCB6 inh MLPCN 101.0.
For O=C(O)COCC(=O)N1CCCN(c2nccc(C(F)(F)F)n2)CC1 the results were ABCB6 inh MLPCN 50.0* and ABCB6 inh CP1 102.0.

Screening results as filed in PubChem.
